Activity calls are given as the source filed them. No cut-off for these calls is given here.
Key:
[1] = Cytotoxicity against human A549 cells measured after 48 hrs by MTT assay; type: functional, cell-based; settings: A549, 48 h
Method in brief: (§1)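 MTT growth assay; cells seeded at 5×10³/well in RPMI1640 with 10% heat-inactivated FBS, attached 4–6 h, then exposed to five concentrations (0.01–100 μM, compounds dissolved in saline) for 48 h at 37 °C, 5% CO₂. MTT added for 4 h, formazan dissolved in DMSO, absorbance read at 490 nm. IC50 taken from log plot of percent of control versus concentration; means ± SD of triplicate experiments.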

[2] = Cytotoxicity against human WI38 cells measured after 48 hrs by MTT assay; type: toxicity, cell-based, WI-38
Method in brief: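 MTT growth inhibition in WI-38 lung fibroblasts. Cells seeded at 5×10³/well in RPMI1640 with 10% heat-inactivated FBS, attached 4–6 h, then exposed 48 h at 37 °C, 5% CO₂ to five concentrations (0.01–100 μM, saline-dissolved). MTT 4 h, DMSO solubilisation, A490. IC50 from log plot of percent control vs concentration; triplicate, mean ± SD.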

[3] = Inhibition of human RBC PP2A assessed as reduction in free phosphate ion release using Lys-Arg-pThr-Ile-Arg as substrate preincubated for 10 mins followed by substrate addition measured after 60 mins by malachite green method
Method in brief: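 Purified PP2A (0.6 mU/well) preincubated with inhibitor 10 min at 37 °C. Reaction started with 200 μM Lys-Arg-pThr-Ile-Arg in 50 mM Tris-HCl pH 7.0, 100 μM CaCl₂; 60 min at room temperature. Released phosphate read by malachite green at 650 nm after 10 min; enzyme-plus-buffer blanks. IC50 from dose–response; mean of three independent experiments in duplicate.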

[4] = Cytotoxicity against human HepG2 cells measured after 48 hrs by MTT assay; type: functional, cell-based; settings: HepG2, 48 h; method in brief: as §1
[5] = Cytotoxicity against human HeLa cells measured after 48 hrs by MTT assay; type: functional, cell-based; method in brief: as §1
[6] = Cytotoxicity against human HCT8 cells measured after 48 hrs by MTT assay; type: functional, cell-based; settings: HCT-8, 48 h; method in brief: as §1
[7] = Octanol-water partition coefficient, log P of the compound; type: physicochemical
Method in brief: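 Partition coefficient P = compound concentration in 1-octanol / compound concentration in water.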

Homo sapiens [8] = species: Homo sapiens; test: Inhibition of human topoisomerase-2 catalytic activity assessed as reduction in pBR322 supercoiled DNA relaxation at 100 uM measured after 60 mins by ethidium bromide staining agarose gel electrophoresis
Method in brief: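 Kit-based relaxation assay: supercoiled pBR322 plasmid DNA (250 ng/μL) with topoisomerase II (4 units) in kit assay buffer, 20 μL final, 60 min at 37 °C. Reaction stopped with 10% SDS, proteinase K treated, chloroform/isoamyl alcohol (24:1) extracted. Products resolved on 1% agarose in TAE (pH 8.0), ethidium bromide stained. Test concentrations 50 and 100 μM.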

HepG2 [9] = test: Inhibition of PP2A in human HepG2 cells assessed as residual activity by measuring phosphopeptide substrate level at 1 uM using RRAT(pT)VA as substrate preincubated for 24 hrs followed by substrate addition measured after 30 mins by molybdate dye based assay relative to control; type: cell-based
Method in brief: (§2)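 HepG2 cells treated 24 h in six-well plates, lysed, endogenous phosphate removed. Lysate incubated 30 min at 37 °C with phosphopeptide RRAT(pT)VA (5 μL of 1 mM). Stopped with molybdate dye mix; A600 after 15 min. Activity from phosphate standard curve, expressed relative to untreated control; mean ± SD.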

HepG2 [10] = test: Inhibition of PP2A in human HepG2 cells assessed as residual activity by measuring phosphopeptide substrate level at 2 uM using RRAT(pT)VA as substrate preincubated for 24 hrs followed by substrate addition measured after 30 mins by molybdate dye based assay relative to control; type: cell-based; method in brief: as §2
HepG2 [11] = test: Inhibition of PP2A in human HepG2 cells assessed as residual activity by measuring phosphopeptide substrate level at 5 uM using RRAT(pT)VA as substrate preincubated for 24 hrs followed by substrate addition measured after 30 mins by molybdate dye based assay relative to control; type: cell-based; method in brief: as §2
HepG2 [12] = test: Inhibition of PP2A in human HepG2 cells assessed as reduction in phosphopeptide substrate level using RRAT(pT)VA as substrate preincubated for 24 hrs followed by substrate addition measured after 30 mins by molybdate dye based assay; type: cell-based; method in brief: as §2
Homo sapiens [13] = species: Homo sapiens; test: Inhibition of human topoisomerase-2 catalytic activity assessed as reduction in pBR322 supercoiled DNA relaxation up to 100 uM measured after 60 mins by ethidium bromide staining agarose gel electrophoresis
Method in brief: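 Relaxation assay with supercoiled pBR322 (250 ng/μL) and topoisomerase II (4 units) in kit buffer, 20 μL, 60 min at 37 °C. Compound at 50 or 100 μM. Stopped with 10% SDS, proteinase K, chloroform/isoamyl alcohol extraction. Run on 1% agarose in TAE pH 8.0, ethidium bromide stained.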

HepG2 [14] = test: Induction of cell cycle arrest in human HepG2 cells assessed as accumulation at G2/M phase measured after 24 hrs by propidium iodide staining based flow cytometry; type: functional
Method in brief: (§3)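 HepG2 cells exposed 24 h to 0, 0.5 or 1 μM. (1–5)×10⁵ cells harvested, PBS-washed, fixed in 70% ice-cold ethanol at least overnight. Stained 15 min in dark with 1% Triton X-100, 0.01% RNase, 0.05% PI. Cell-cycle distribution by flow cytometry.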

HepG2 [15] = test: Induction of cell cycle arrest in human HepG2 cells assessed as accumulation at G2/M phase at 0.5 uM measured after 24 hrs by propidium iodide staining based flow cytometry (reference value: 9.4%); type: functional
HepG2 [16] = test: Induction of cell cycle arrest in human HepG2 cells assessed as accumulation at G2/M phase at 1 uM measured after 24 hrs by propidium iodide staining based flow cytometry (reference value: 9.4%); type: functional
HepG2 [17] = test: Induction of cell cycle arrest in human HepG2 cells assessed as increase in cyclin B1 expression at 0.5 to 1 uM measured after 24 hrs by western blot method; type: functional, cell-based
Method in brief: (§4)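 HepG2 cells grown 24 h in flasks, then treated with 0, 0.5 or 1 μM for 24 h. Lysis in Tris/NP-40/SDS buffer with protease inhibitors; Bradford protein assay. 30 μg protein on 10% or 12% SDS-PAGE, PVDF transfer, milk block 2 h. Cyclin B1 or cdc2 antibodies (1:500–1:1000) overnight at 4 °C, then secondary. β-actin loading control.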

HepG2 [18] = test: Induction of cell cycle arrest in human HepG2 cells assessed as decrease in G1 phase at 0.5 to 1 uM measured after 24 hrs by propidium iodide staining based flow cytometry; type: functional; method in brief: as §3
HepG2 [19] = test: Induction of cell cycle arrest in human HepG2 cells assessed as decrease in G1 phase by propidium iodide staining based flow cytometry; type: functional; settings: TDE = time-dependent effect; method in brief: as §3
HepG2 [20] = test: Induction of cell cycle arrest in human HepG2 cells assessed as increase in cyclin B1 expression measured after 24 hrs by western blot method; type: functional, cell-based; method in brief: as §4
HepG2 [21] = test: Induction of cell cycle arrest in human HepG2 cells assessed as increase in cyclin cdc-2 expression measured after 24 hrs by western blot method; type: functional, cell-based; method in brief: as §4
Bos taurus = species: Bos taurus; test: Binding affinity to calf thymus DNA at 1 uM at pH 7.2 measured after 5 mins by fluorescence spectroscopic method
Method in brief: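 CT DNA titrated (0–5 μM) into 1 μM compound in pH 7.2 PBS, equilibrated 5 min at 25 °C. Excitation at 318 nm, emission recorded over 280–400 nm. CT DNA samples in PBS at matching concentrations served as blanks.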

SMILES	IC50 [1] [µM]	IC50 at 48 h [2] [µM]	IC50 [3] [µM]	IC50 [4] [µM]	IC50 [5] [µM]	IC50 [6] [µM]	logP ([7]; read-out: logP)	other results
O=C1OC(=O)C2C3CCC(O3)C12 (stereo not drawn) [DEMETHYL-CANTHARIDIN]	12.2	26.7	0.48					
COc1cc([C@@H]2c3cc4c(cc3[C@@H](NC(=O)[C@H](CCSC)N3C(=O)C5C6CCC(O6)C5C3=O)[C@H]3COC(=O)[C@H]23)OCO4)cc(OC)c1O (stereo partly drawn)	6.12	30.4	1.29	7.04	2.82	12.3	0.93	
COc1cc([C@@H]2c3cc4c(cc3[C@@H](NC(=O)[C@H](Cc3cc5ccccc5[nH]3)N3C(=O)C5C6CCC(O6)C5C3=O)[C@H]3COC(=O)[C@H]23)OCO4)cc(OC)c1O (stereo partly drawn)	12	72.4	58.3	6.84	2.35	15.2	1.69	
COc1cc([C@@H]2c3cc4c(cc3[C@@H](NC(=O)[C@H](C)N3C(=O)C5C6CCC(O6)C5C3=O)[C@H]3COC(=O)[C@H]23)OCO4)cc(OC)c1O (stereo partly drawn)	44.5	35.6	> 100	13.7	15.1	16.9	0.62	
COc1cc([C@@H]2c3cc4c(cc3[C@@H](O[C@@H]3O[C@@H]5CO[C@@H](C)O[C@H]5[C@H](O)[C@H]3O)[C@H]3COC(=O)[C@H]23)OCO4)cc(OC)c1O [ETOPOSIDE]	29.7	17.6		5.21	13.5	10		logP [7]: 2.74; inhibition (Homo sapiens [8]): Active
COc1cc([C@@H]2c3cc4c(cc3[C@@H](NC(=O)CCCN3C(=O)C5C6CCC(O6)C5C3=O)[C@H]3COC(=O)[C@H]23)OCO4)cc(OC)c1O (stereo partly drawn)	4.57	> 100	0.49	< 0.01	4.33	3.48	0.68	Activity (HepG2 [9]): 73%; Activity (HepG2 [10]): 32%; Activity (HepG2 [11]): 27%; inhibition (HepG2 [12]): Dose-dependent effect; inhibition (Homo sapiens [13]): Active; Activity (HepG2 [14]): Dose-dependent effect; Activity (HepG2 [15]): 27.6%; Activity (HepG2 [16]): 58.6%; Activity (HepG2 [17]): Active; Activity (HepG2 [18]): Active; Activity (HepG2 [19]): Tde; Activity (HepG2 [20]): Dose-dependent effect; Activity (HepG2 [21]): Dose-dependent effect; Activity (Bos taurus): Active
COc1cc([C@@H]2c3cc4c(cc3[C@@H](NC(=O)c3ccc(N5C(=O)C6C7CCC(O7)C6C5=O)cc3)[C@H]3COC(=O)[C@H]23)OCO4)cc(OC)c1O (stereo partly drawn)	3.42	46.5	3.63	0.1	2.61	3.12	2.06	
COc1cc([C@@H]2c3cc4c(cc3[C@@H](NC(=O)[C@H](c3ccccc3)N3C(=O)C5C6CCC(O6)C5C3=O)[C@H]3COC(=O)[C@H]23)OCO4)cc(OC)c1O (stereo partly drawn)	7.03	26.7	> 100	1.98	28.5	15.3	1.99	
COc1cc([C@@H]2c3cc4c(cc3[C@@H](NC(=O)[C@H](CC(C)C)N3C(=O)C5C6CCC(O6)C5C3=O)[C@H]3COC(=O)[C@H]23)OCO4)cc(OC)c1O (stereo partly drawn)	8.11	21.9	> 100	10.5	> 100	21.4	1.83	
CC[C@H](C)[C@@H](C(=O)N[C@@H]1c2cc3c(cc2[C@@H](c2cc(OC)c(O)c(OC)c2)[C@H]2C(=O)OC[C@@H]21)OCO3)N1C(=O)C2C3CCC(O3)C2C1=O (stereo partly drawn)	10.1	65.2	75.7	3.21	2.52	23.6	1.91	
COc1cc([C@@H]2c3cc4c(cc3[C@@H](NC(=O)[C@H](Cc3ccccc3)N3C(=O)C5C6CCC(O6)C5C3=O)[C@H]3COC(=O)[C@H]23)OCO4)cc(OC)c1O (stereo partly drawn)	14.1	29.6	> 100	5.53	16	11.6	2.27	
COc1cc([C@@H]2c3cc4c(cc3[C@@H](NC(=O)[C@H](C(C)C)N3C(=O)C5C6CCC(O6)C5C3=O)[C@H]3COC(=O)[C@H]23)OCO4)cc(OC)c1O (stereo partly drawn)	6.73	44.4	1.12	1.62	8.3	7.81	1.48	
COc1cc([C@@H]2c3cc4c(cc3[C@@H](NC(=O)CN3C(=O)C5C6CCC(O6)C5C3=O)[C@H]3COC(=O)[C@H]23)OCO4)cc(OC)c1O (stereo partly drawn)	5.47	33.5	0.68	0.14	1.65	17.1	0.13	
COc1cc([C@@H]2c3cc4c(cc3[C@@H](NC(=O)CCN3C(=O)C5C6CCC(O6)C5C3=O)[C@H]3COC(=O)[C@H]23)OCO4)cc(OC)c1O (stereo partly drawn)	6.21	> 100	9.52	8.42	10.8	17.2	0.41	

— ChEMBL document CHEMBL3871269, “Conjugates of podophyllotoxin and norcantharidin as dual inhibitors of topoisomeraseⅡ and protein phosphatase 2A” (Eur J Med Chem, 2016)
